Laboratory results: ChEMBL document CHEMBL4152196, “Design, synthesis and biological evaluation of novel trimethylangelicin analogues targeting nuclear factor kB (NF-kB)” (Eur J Med Chem, 2018)

Experiments:
[1] = test system: Salmonella typhimurium; assay: Genotoxicity in Salmonella typhimurium TA100 assessed as revertant colonies at 100 uL/plate in presence of Sprague-Dawley rat S9 metabolic activation after 72 hrs by Ames test (reference value: 1); type: toxicity, organism-based; conditions: salmonella enterica subsp. enterica serovar typhimurium
[2] = test system: IB3-1; assay: Inhibition of TNF-alpha induced IL-17 production in human IB3-1 cells at 1 uM preincubated for 5 hrs followed by TNF-alpha stimulation and measured after 24 hrs relative to control; type: functional
Method in brief: (§1)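 IB3-1 cells (CF patient, ΔF508/W1282X, adeno12/SV40-immortalized) grown in LHC-8 with 5% FBS, no gentamycin, 37°C/5% CO₂; 60% confluent monolayers seeded, compound added after 24 h, 5 h before 80 ng/ml TNF-α, then 24 h further incubation. Cytokines in supernatants measured by Bioplex 27-plex Luminex bead assay: beads, detection antibody, streptavidin–phycoerythrin, 30/30/10 min at room temperature.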

[3] = test system: Salmonella typhimurium; assay: Genotoxicity in Salmonella typhimurium TA1535 assessed as revertant colonies at 10 uL/plate in presence of Sprague-Dawley rat S9 metabolic activation after 72 hrs by Ames test (reference value: 1); type: toxicity, organism-based; conditions: salmonella enterica subsp. enterica serovar typhimurium
[4] = test system: Salmonella typhimurium; assay: Genotoxicity in Salmonella typhimurium TA100 assessed as revertant colonies at 5 uL/plate in presence of Sprague-Dawley rat S9 metabolic activation after 72 hrs by Ames test (reference value: 1); type: toxicity, organism-based; conditions: salmonella enterica subsp. enterica serovar typhimurium
[5] = test system: U-251; assay: Cytotoxicity against human U251 cells after 2 days by cell counting analysis; type: cell-based; conditions: u-251, 48 h
[6] = test system: Salmonella typhimurium; assay: Genotoxicity in Salmonella typhimurium TA97A assessed as revertant colonies at 5 uL/plate in absence of Sprague-Dawley rat S9 metabolic activation after 72 hrs by Ames test (reference value: 1); type: toxicity, organism-based; conditions: salmonella enterica subsp. enterica serovar typhimurium
[7] = test system: Salmonella typhimurium; assay: Genotoxicity in Salmonella typhimurium TA97A assessed as revertant colonies at 100 uL/plate in presence of Sprague-Dawley rat S9 metabolic activation after 72 hrs by Ames test (reference value: 1); type: toxicity, organism-based; conditions: salmonella enterica subsp. enterica serovar typhimurium
[8] = test system: Salmonella typhimurium; assay: Genotoxicity in Salmonella typhimurium TA97A assessed as revertant colonies at 50 uL/plate in presence of Sprague-Dawley rat S9 metabolic activation after 72 hrs by Ames test (reference value: 1); type: toxicity, organism-based; conditions: salmonella enterica subsp. enterica serovar typhimurium
[9] = test system: Salmonella typhimurium; assay: Genotoxicity in Salmonella typhimurium TA97A assessed as revertant colonies at 10 uL/plate in presence of Sprague-Dawley rat S9 metabolic activation after 72 hrs by Ames test (reference value: 1); type: toxicity, organism-based; conditions: salmonella enterica subsp. enterica serovar typhimurium
[10] = test system: IB3-1; assay: Antiproliferative activity against human IB3-1 cells after 2 days by cell counting analysis; type: cell-based; conditions: IB3-1, 48 h
Method in brief: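 IB3-1 cells from a CF patient (ΔF508/W1282X), immortalized with adeno12/SV40, grown in LHC-8 with 5% FBS and no gentamycin at 37°C/5% CO₂. Treated at 12.5, 25, 50, 100, 200 and 800 µM. Cells counted by Coulter counter after 2 days, with untreated cells in log phase. IC₅₀ is the concentration giving 50% inhibition of cell growth.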

[11] = test system: Salmonella typhimurium; assay: Genotoxicity in Salmonella typhimurium TA97A assessed as revertant colonies at 5 uL/plate in presence of Sprague-Dawley rat S9 metabolic activation after 72 hrs by Ames test (reference value: 1); type: toxicity, organism-based; conditions: salmonella enterica subsp. enterica serovar typhimurium
[12] = test system: Salmonella typhimurium; assay: Genotoxicity in Salmonella typhimurium TA100 assessed as revertant colonies at 100 uL/plate in absence of Sprague-Dawley rat S9 metabolic activation after 72 hrs by Ames test (reference value: 1); type: toxicity, organism-based; conditions: salmonella enterica subsp. enterica serovar typhimurium
[13] = test system: Salmonella typhimurium; assay: Genotoxicity in Salmonella typhimurium TA1535 assessed as revertant colonies at 5 uL/plate in presence of Sprague-Dawley rat S9 metabolic activation after 72 hrs by Ames test (reference value: 1); type: toxicity, organism-based; conditions: salmonella enterica subsp. enterica serovar typhimurium
[14] = test system: Salmonella typhimurium; assay: Genotoxicity in Salmonella typhimurium TA98 assessed as revertant colonies at 50 uL/plate in presence of Sprague-Dawley rat S9 metabolic activation after 72 hrs by Ames test (reference value: 1); type: toxicity, organism-based; conditions: salmonella enterica subsp. enterica serovar typhimurium
[15] = test system: Salmonella typhimurium; assay: Genotoxicity in Salmonella typhimurium TA1535 assessed as revertant colonies at 10 uL/plate in absence of Sprague-Dawley rat S9 metabolic activation after 72 hrs by Ames test (reference value: 1); type: toxicity, organism-based; conditions: salmonella enterica subsp. enterica serovar typhimurium
[16] = test system: IB3-1; assay: Inhibition of TNF-alpha induced IL-10 production in human IB3-1 cells at 1 uM preincubated for 5 hrs followed by TNF-alpha stimulation and measured after 24 hrs relative to control; type: functional; method in brief: as §1
[17] = test system: Salmonella typhimurium; assay: Genotoxicity in Salmonella typhimurium TA100 assessed as revertant colonies at 10 uL/plate in presence of Sprague-Dawley rat S9 metabolic activation after 72 hrs by Ames test (reference value: 1); type: toxicity, organism-based; conditions: salmonella enterica subsp. enterica serovar typhimurium
[18] = test system: Salmonella typhimurium; assay: Genotoxicity in Salmonella typhimurium TA1535 assessed as revertant colonies at 50 uL/plate in presence of Sprague-Dawley rat S9 metabolic activation after 72 hrs by Ames test (reference value: 1); type: toxicity, organism-based; conditions: salmonella enterica subsp. enterica serovar typhimurium
[19] = test system: Salmonella typhimurium; assay: Genotoxicity in Salmonella typhimurium TA1535 assessed as revertant colonies at 1 uL/plate in absence of Sprague-Dawley rat S9 metabolic activation after 72 hrs by Ames test (reference value: 1); type: toxicity, organism-based; conditions: salmonella enterica subsp. enterica serovar typhimurium
[20] = test system: K562; assay: Cytotoxicity against human K562 cells after 2 days by cell counting analysis; type: cell-based; conditions: k562, 48 h
[21] = test system: Salmonella typhimurium; assay: Genotoxicity in Salmonella typhimurium TA98 assessed as revertant colonies at 100 uL/plate in presence of Sprague-Dawley rat S9 metabolic activation after 72 hrs by Ames test (reference value: 1); type: toxicity, organism-based; conditions: salmonella enterica subsp. enterica serovar typhimurium
[22] = test system: Salmonella typhimurium; assay: Genotoxicity in Salmonella typhimurium TA97A assessed as revertant colonies at 50 uL/plate in absence of Sprague-Dawley rat S9 metabolic activation after 72 hrs by Ames test (reference value: 1); type: toxicity, organism-based; conditions: salmonella enterica subsp. enterica serovar typhimurium
[23] = test system: Salmonella typhimurium; assay: Genotoxicity in Salmonella typhimurium TA1535 assessed as revertant colonies at 100 uL/plate in absence of Sprague-Dawley rat S9 metabolic activation after 72 hrs by Ames test (reference value: 1); type: toxicity, organism-based; conditions: salmonella enterica subsp. enterica serovar typhimurium
[24] = test system: Salmonella typhimurium; assay: Genotoxicity in Salmonella typhimurium TA1535 assessed as revertant colonies at 50 uL/plate in absence of Sprague-Dawley rat S9 metabolic activation after 72 hrs by Ames test (reference value: 1); type: toxicity, organism-based; conditions: salmonella enterica subsp. enterica serovar typhimurium
[25] = Inhibition of NF-kappaB (unknown origin) assessed as decrease in NF-kappaB/DNA interaction using 32P-labeled target NF-kappaB double-stranded oligonucleotide after 30 mins by EMSA; design: species or system Homo sapiens
Method in brief: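 Purified NF-κB p50 (0.1 µl/20 µl, 50 gsu) was combined with 0.25 ng of ³²P-labeled double-stranded NF-κB consensus oligonucleotide. Bound 30 min at room temperature, then run on 6% polyacrylamide in 0.25× TBE at 200 V. IC₅₀ is 50% inhibition of the complex.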

[26] = test system: Salmon testes DNA; assay: Induction of damage in salmon testes DNA at 100 uM in absence of 2.5 to 7.5 J/cm2 UVA irradiation by ethidium bromide dye-based agarose gel electrophoresis analysis; type: nucleic-acid assay; conditions: salmonidae
[27] = test system: Salmonella typhimurium; assay: Genotoxicity in Salmonella typhimurium TA97A assessed as revertant colonies at 1 uL/plate in presence of Sprague-Dawley rat S9 metabolic activation after 72 hrs by Ames test (reference value: 1); type: toxicity, organism-based; conditions: salmonella enterica subsp. enterica serovar typhimurium
[28] = test system: Salmonella typhimurium; assay: Genotoxicity in Salmonella typhimurium TA98 assessed as revertant colonies at 5 uL/plate in absence of Sprague-Dawley rat S9 metabolic activation after 72 hrs by Ames test (reference value: 1); type: toxicity, organism-based; conditions: salmonella enterica subsp. enterica serovar typhimurium
[29] = test system: Salmonella typhimurium; assay: Genotoxicity in Salmonella typhimurium TA98 assessed as revertant colonies at 1 uL/plate in presence of Sprague-Dawley rat S9 metabolic activation after 72 hrs by Ames test (reference value: 1); type: toxicity, organism-based; conditions: salmonella enterica subsp. enterica serovar typhimurium

IC50 [25]: 7.4 µM
SMILES: CCc1cc2c(C(C)C)cc(=O)oc2c2c(C)coc12
T/C [1]: 1.5 | inhibition at 1 µM [2]: > 20% | T/C [3]: 1.2 | T/C [4]: 1.1 | Activity [5]: Non-Toxic | T/C [6]: 0.9 | T/C [7]: 1 | T/C [8]: 1.2 | T/C [9]: 1.2 | IC50 [10]: > 200 µM | T/C [11]: 1.1 | T/C [12]: 0.9 | T/C [13]: 0.9 | T/C [14]: 0.7 | T/C [15]: 0.9 | inhibition at 1 µM [16]: > 20% | T/C [17]: 1 | T/C [18]: 1 | T/C [19]: 1.1 | Activity [20]: Non-Toxic | T/C [21]: 0.6 | T/C [22]: 1.1 | T/C [23]: 0.9 | T/C [24]: 1 | Activity [26]: Not Active | T/C [27]: 1 | T/C [28]: 1.2 | T/C [29]: 0.8
